From PubChem
Mac1 fbg inh: inhibitors of CD11b/CD18 adhesion to fibrinogen, primary screen, K562 cells, luminescence. Integrin beta-2 (Homo sapiens) + Integrin alpha-M (Homo sapiens), P05107+P11215. ATPlite luminescence; Mn2+ added to activate the integrin. inhibition, % at 10 µM. 93,000 tested, 0.54% active. AID 1497, 2009;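 active means primary inhibition of 50% or more at 10 µM, then 40% or more on retest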
Target sequence (P05107 whole entry, looked up, other chains not shown): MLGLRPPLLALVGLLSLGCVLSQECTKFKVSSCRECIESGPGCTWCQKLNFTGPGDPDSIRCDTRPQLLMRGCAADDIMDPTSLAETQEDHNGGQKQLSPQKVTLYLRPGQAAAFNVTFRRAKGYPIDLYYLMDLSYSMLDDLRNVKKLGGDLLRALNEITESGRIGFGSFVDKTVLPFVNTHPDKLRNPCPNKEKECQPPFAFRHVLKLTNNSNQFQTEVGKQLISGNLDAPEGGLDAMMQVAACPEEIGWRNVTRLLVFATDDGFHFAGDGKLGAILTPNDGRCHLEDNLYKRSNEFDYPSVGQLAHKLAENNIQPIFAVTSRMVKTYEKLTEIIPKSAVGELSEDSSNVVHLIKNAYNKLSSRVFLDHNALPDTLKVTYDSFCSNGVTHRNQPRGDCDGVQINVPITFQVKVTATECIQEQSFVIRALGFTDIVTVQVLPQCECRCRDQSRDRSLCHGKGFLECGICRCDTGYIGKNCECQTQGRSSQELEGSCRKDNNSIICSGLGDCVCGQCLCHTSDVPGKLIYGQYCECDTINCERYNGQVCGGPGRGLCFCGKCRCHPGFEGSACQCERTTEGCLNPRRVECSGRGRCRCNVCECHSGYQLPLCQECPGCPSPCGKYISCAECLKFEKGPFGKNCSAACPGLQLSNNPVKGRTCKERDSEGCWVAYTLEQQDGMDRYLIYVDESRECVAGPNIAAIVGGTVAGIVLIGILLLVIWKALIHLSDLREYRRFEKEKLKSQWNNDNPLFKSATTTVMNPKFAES
CD11b adhes enh: enhancers of CD11b/CD18 adhesion to fibrinogen, primary screen, K562 cells, luminescence; Integrin beta-2 (Homo sapiens) + Integrin alpha-M (Homo sapiens), P05107+P11215; ATPlite luminescence; activation, % at 10 µM; 93,000 tested, 0.07% active; AID 1499, 2009;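 active means 10 µM primary screen giving 50% or more activity, confirmed by 40% or more on retest at that dose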
HIV Rev-RRE inh: HIV-1 Rev-RRE binding inhibitors, primary screen, biochemical, FRET, protein-RNA interaction | Rev peptide-RRE RNA binding | P05866 | AID 704, 2007 | inhibition, % at 8 µM | 97,000 tested, 0.79% active;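 active means inhibition above the screen-wide mean plus 3 SD, cut at about 35% in these data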;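 further: 0% = median DMSO wells and 100% = median Neomycin B control wells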
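Test system – labelled RRE RNA duplex and labelled Rev peptide · Reagent – labelled Rev peptide · Doses – one concentration, 8 µM nominal · Incubation – 5 + 15 min at 25 °C · Signal – FRET fluorescence readout · Read-out basis – % inhibition of FRET ratio versus controls · Control set – DMSO wells as 0% and neomycin B wells as 100% inhibition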
Smad3 FoxH1 inh: Smad3/FoxH1 peptide binding inhibitors, primary screen, biochemical, TR-FRET; inhibition, % at 25 µM; TR-FRET Smad3/Dy647-FoxH1 peptide binding, europium anti-His; AID 630, 2007; 88,000 tested, 0.29% active; Mothers against decapentaplegic homolog 3 (Homo sapiens), P84022;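 active means compounds that reduce the energy-transfer binding signal between the protein and its labelled peptide by more than half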;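 further: 0% = Smad3 plus labelled peptide maximal FRET and 100% = peptide-only background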
sEH inh: soluble epoxide hydrolase inhibitors, primary screen, biochemical, human sEH; Bifunctional epoxide hydrolase 2 (Homo sapiens), P34913; recombinant human sEH enzymatic activity assay; inhibition, % at 2 µM; 91,000 tested, 0.34% active; AID 707, 2007; in the data active means inhibition above about 80%
sEH activator: soluble epoxide hydrolase activators, primary screen, biochemical, human sEH; purified human sEH enzymatic activity, activator screen; activation, % at 2 µM; 91,000 tested, 0.04% active; Bifunctional epoxide hydrolase 2 (Homo sapiens), P34913; in the data active means activation above about 37%
Active calls of the source: *; · = no result shown; [ ] = another dose, or the depositor's remark. An excerpt weighted towards active compounds, which were near 1.6% of everything screened.

SMILES	Mac1 fbg inh	CD11b adhes enh	HIV Rev-RRE inh	Smad3 FoxH1 inh	sEH inh	sEH activator
CCCCC1OC23CCCCC2C(C#N)(C(=N)O3)C1(C#N)C#N (configuration not stated)	-15	4	20	4	-6	6
N=C(N)SCC(=O)O	·	·	·	-5	·	·
O=C(NCC1CCCC(CNC(=O)N2CCc3ccccc32)C1)N1CCc2ccccc21 (configuration not stated)	-32	0	4	·	92*	-92
Cc1ccc(C2NC(=O)c3c(sc4c3CCN(C)C4)N2)o1 (configuration not stated)	-6	-2	29	-3	·	·
Cc1ccc(C2C(C#N)=C(N)Oc3n[nH]c(-c4cccs4)c32)cc1 (configuration not stated)	·	·	3	8	-6	6
COc1ccc(C2NC3=C(CCCC3)C(C#N)(C#N)C2(C#N)C#N)cc1 (configuration not stated)	-5	17	46*	-7	-14	13
O=c1c(Sc2ccccc2)c(C(F)(F)F)[nH]n1-c1ccccc1	56*	-2	7	2	-5	7
Cc1ccc(/C=c2/sc3nnc(-c4ccccc4Cl)n3c2=O)o1	4	-2	4	0	1	0
CCN1CCC(O)([C@H](C(=O)O)c2ccccc2)CC1	·	·	·	-14	·	·
O=C(O)NCc1ccccc1 (tested in a mixture with another compound)	·	·	·	-9	·	·
Cc1ccc(NC(=O)CN2C(=O)S/C(=C/c3ccc(-c4cc(C(=O)O)ccc4C)o3)C2=O)cc1C	39	61*	11	4	23	-22
CC(C)(Oc1ccc(-c2cccc3ccccc23)cc1)C(=O)O	·	·	·	30	·	·
Cc1ccc(/C(C#N)=C\c2ccc(N3CCOCC3)o2)cc1	31	2	96*[fluorescence artefact?]	·	14	-14
CC(=O)n1c(COS(C)(=O)=O)nc2ccccc21	·	·	·	12	·	·
Cc1cc(F)ccc1S(=O)(=O)Nc1ccccc1C(=O)Nc1ccccc1N1CCOCC1	·	·	4	-8	60	-58
Oc1cccc2ccc(SSc3ccc4cccc(O)c4n3)nc12	·	·	·	60*	·	·
Cc1nn(Cc2ccccc2Cl)c(C)c1C(=O)Nc1nnc(C2CC2)s1	12	54*	4	-4	0	-2
CN1CCc2nc(NC(=O)c3cccc(OC(F)F)c3)sc2C1	-50	-2	65*	9	4	-2
Cn1c(=O)c2[nH]c(N=NN3CCN(CCO)CC3)nc2n(C)c1=O	·	·	·	8	·	·
Cc1ccc2[nH]c3c(c2c1)CN(C(=O)CN1CCSCC1)CC3	-2	0	36*	-3	-5	5
OCCSCc1ccccc1	·	·	·	-8	·	·
COc1cc([C@@H]2[C@H]3CNCC=C3C(C#N)=C(N)C2(C#N)C#N)ccc1OC(C)C	-27	1	50*	3	6	-4
c1ccc(C(CCN2CC3CCC(CC3)C2)c2ccccc2)cc1	·	·	·	-3	·	·
O=S1(=O)N[C@H]2CC[C@H]3NS(=O)(=O)N[C@H]4CC[C@@H](N1)N4S(=O)(=O)N23	·	·	·	24	·	·
COc1ccc(N/C(=C(/C(Cl)=C(Cl)Cl)[N+](=O)[O-])n2nnc3ccccc32)cc1OC	9	0	38*	2	-4	0
SMILES	Mac1 fbg inh	CD11b adhes enh	HIV Rev-RRE inh	Smad3 FoxH1 inh	sEH inh	sEH activator
Cc1sccc1C1C(C#N)=C(N)SC(N)=C1C#N	0	-2	75*	13	5	-4
c1ccc2c(c1)ncn2CCCCOc1ccc2c(c1)CCC2	82*	-4	21	6	2	-2
CCc1ccc(/C=C/C(=O)C2C(=O)c3ccccc3C2=O)cc1	95*	-11	5	·	-4	7
CCOC(=O)c1cnc(SCc2cccc(C)c2)nc1N	-21	8	12	-11	-5	9
CC(C)c1ccc(-c2cc(C(=O)N3N=C(C(F)F)CC3(O)C(F)F)c3ccccc3n2)cc1 (configuration not stated)	78*	-4	13	·	5	-3
O=C(c1cc(C2CC2)nc2ccccc12)N1N=C(C(F)F)CC1(O)C(F)F (configuration not stated)	·	·	7	10	2	4
N#Cc1c(NC(=O)CCC(=O)O)ccc2ccccc12	·	·	·	-10	·	·
COc1cc(/C=C(/C#N)c2nc3ccccc3[nH]2)ccc1Oc1ncccc1[N+](=O)[O-]	·	·	8	·	6	-8
CSC1=NCCN1C(=O)c1ccc(Br)o1	51*	-6	10	-5	10	-11
Cc1[nH]c2ccccc2c1/C=N/Nc1ccc([N+](=O)[O-])cc1S(=O)(=O)Nc1ccc(Cl)cc1	11	2	41*	·	1	1
O=c1[nH]c2cc3c(cc2cc1CN(Cc1nnnn1CC1CCCO1)C1CCCC1)OCO3 (configuration not stated)	-3	1	4	1	5	-6
Oc1ccccc1C(Sc1nc2ccccc2s1)Sc1nc2ccccc2s1	·	·	·	78*	·	·
C/C(=C\C(=O)c1ccc(C)cc1)Nc1cccc(O)c1	-13	1	4	-1	3	-3
CC(=O)N1CCN(c2ccc(NC(=O)COc3ccc(Cl)cc3Cl)cc2)CC1	-23	0	3	10	90*	-90
Cc1c(-n2cc(C(=O)c3ccccc3O)cc(C#N)c2=O)c(=O)n(-c2ccccc2)n1C	-20	1	57*	4	6	-8
CCCCNC1C(CC)C(CCC)C(C#N)(C#N)C1(C#N)C#N (configuration not stated)	19	-4	7	-11	-48	44*
Cc1ccc(NC(=O)Cc2nn(C)c(=O)c3ccccc23)cc1F	-2	3	4	4	18	-18
COc1ccc(N(CC(=O)O)N=O)cc1	·	·	·	20	·	·
Cc1csc(NC(=O)c2sc3nc(-c4cccs4)ccc3c2N)n1	-8	0	102*[fluorescence artefact?]	5	-25	24
Cc1c(C(=O)OC(C)CCN(C)C)oc2ccccc12 (configuration not stated)	-15	-1	141*[fluorescence artefact?]	-8	·	·
O=C(Nc1ccc(N2CCOCC2)cc1)Nc1ccc(Cl)c(Cl)c1	-39	-2	2	-5	82*	-82
c1coc(CNc2c3c(nc4ccccc24)CCC3)c1	-2	-2	36*	-13	1	0
Cc1ccc(NC(=O)NC2CCN(S(=O)(=O)c3ccc(F)cc3)CC2)cc1	·	·	7	4	85*	-84
CCOC(=O)C1NC(=O)CC1c1ccccc1 (configuration not stated)	·	·	5	-6	-14	15
CN1CCC[C@H](C(=O)OCC(=O)[C@]2(O)CC[C@@H]3[C@H]4CCC5=CC(=O)CC[C@@]5(C)[C@@H]4[C@@H](O)C[C@]32C)C1	·	·	·	3	·	·
COc1ccc(NC(=O)CN2C(=O)C(C)SC(C)C2=O)c(OC)c1 (configuration not stated)	10	1	·	·	·	·
CCc1cc(/C(Cc2ccc3ccccc3n2)=N\O)c(O)cc1O	60*	-9	11	·	12	-13
O=C1NC(c2ccccn2)Nc2sc3c(c21)CCC3 (configuration not stated)	-12	2	4	-2	-2	3
O=C(O)[C@H](CCc1ccccc1)N1C(=O)c2ccccc2C1=O	·	·	·	26	·	·
